≈ marks a conversion by molar mass, not a printed value.
Tests used:
Assay type in all cases: functional
Escherichia coli [1] = assay: Antimicrobial activity against Escherichia coli DH10B harboring beta-lactamase KPC-2 T237Q mutant by agar dilution method; conditions: K-12 DH10B
Procedure, shortened: (§1)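 LB agar dilution MICs followed CLSI criteria, with inocula applied by Steers replicator. […] Piperacillin-tazobactam was tested at an 8:1 ratio. Wild-type and mutant blaKPC-2 were carried on pBC SK(+), or wild type on pBR322-catI, in E. coli DH10B.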

Escherichia coli [2] = assay: Antimicrobial activity against Escherichia coli DH10B by agar dilution method; conditions: K-12 DH10B; procedure, shortened: as §1
Escherichia coli [3] = assay: Antimicrobial activity against Escherichia coli DH10B harboring plasmid pBC SK(+) carrying wild type beta-lactamase KPC-2 by agar dilution method; conditions: K-12 DH10B; procedure, shortened: as §1
Escherichia coli [4] = assay: Antimicrobial activity against Escherichia coli DH10B harboring beta-lactamase KPC-2 T237L mutant by agar dilution method in presence of beta-lactamase inhibitor Tazobactam; conditions: K-12 DH10B
Procedure, shortened: (§2)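 LB agar dilution MICs by CLSI criteria, inoculated with a Steers replicator. […] Strains were E. coli DH10B with or without pBC SK(+) carrying wild-type blaKPC-2 or a position 237 variant.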

Escherichia coli [5] = assay: Antimicrobial activity against Escherichia coli DH10B harboring beta-lactamase KPC-2 T237C mutant by agar dilution method; conditions: K-12 DH10B; procedure, shortened: as §1
Escherichia coli [6] = assay: Antimicrobial activity against Escherichia coli DH10B harboring beta-lactamase KPC-2 T237I mutant by agar dilution method; conditions: K-12 DH10B; procedure, shortened: as §1
Escherichia coli [7] = assay: Antimicrobial activity against Escherichia coli DH10B harboring beta-lactamase KPC-2 T237V mutant by agar dilution method; conditions: K-12 DH10B; procedure, shortened: as §1
Escherichia coli [8] = assay: Antimicrobial activity against Escherichia coli DH10B harboring beta-lactamase KPC-2 T237E mutant by agar dilution method; conditions: K-12 DH10B; procedure, shortened: as §1
Escherichia coli [9] = assay: Antimicrobial activity against Escherichia coli DH10B harboring beta-lactamase KPC-2 T237E mutant by agar dilution method in presence of beta-lactamase inhibitor Tazobactam; conditions: K-12 DH10B; procedure, shortened: as §2
Escherichia coli [10] = assay: Antimicrobial activity against Escherichia coli DH10B harboring beta-lactamase KPC-2 T237H mutant by agar dilution method; conditions: K-12 DH10B; procedure, shortened: as §1
Klebsiella pneumoniae = assay: Antimicrobial activity against Klebsiella pneumoniae 1534 expressing beta-lactamase KPC-2 by agar dilution method
Procedure, shortened: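 MICs were determined by LB agar dilution following CLSI criteria, with a Steers replicator. […] Piperacillin-tazobactam was kept at an 8:1 ratio.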

Escherichia coli [11] = assay: Antimicrobial activity against Escherichia coli DH10B harboring plasmid […] by agar dilution method; conditions: K-12 DH10B; procedure, shortened: as §1
Escherichia coli [12] = assay: Antimicrobial activity against Escherichia coli DH10B harboring beta-lactamase KPC-2 T237P mutant by agar dilution method; conditions: K-12 DH10B; procedure, shortened: as §1
Escherichia coli [13] = assay: Antimicrobial activity against Escherichia coli DH10B harboring beta-lactamase KPC-2 T237P mutant by agar dilution method in presence of beta-lactamase inhibitor Tazobactam; conditions: K-12 DH10B; procedure, shortened: as §2
Escherichia coli [14] = assay: Antimicrobial activity against Escherichia coli DH10B harboring beta-lactamase KPC-2 T237L mutant by agar dilution method; conditions: K-12 DH10B; procedure, shortened: as §1
Escherichia coli [15] = assay: Antimicrobial activity against Escherichia coli DH10B harboring beta-lactamase KPC-2 T237D mutant by agar dilution method; conditions: K-12 DH10B; procedure, shortened: as §1
Escherichia coli [16] = assay: Antimicrobial activity against Escherichia coli DH10B harboring beta-lactamase KPC-2 T237K mutant by agar dilution method; conditions: K-12 DH10B; procedure, shortened: as §1
Escherichia coli [17] = assay: Antimicrobial activity against Escherichia coli DH10B harboring beta-lactamase KPC-2 T237N mutant by agar dilution method; conditions: K-12 DH10B; procedure, shortened: as §1
Escherichia coli [18] = assay: Antimicrobial activity against Escherichia coli DH10B harboring plasmid pBR322-catI carrying beta-lactamase KPC-2 by agar dilution method; conditions: K-12 DH10B; procedure, shortened: as §1
Escherichia coli [19] = assay: Antimicrobial activity against Escherichia coli DH10B by agar dilution method in presence of beta-lactamase inhibitor Tazobactam; conditions: K-12 DH10B; procedure, shortened: as §2
Escherichia coli [20] = assay: Antimicrobial activity against Escherichia coli DH10B harboring beta-lactamase KPC-2 T237W mutant by agar dilution method; conditions: K-12 DH10B; procedure, shortened: as §1
Escherichia coli [21] = assay: Antimicrobial activity against Escherichia coli DH10B harboring beta-lactamase KPC-2 T237R mutant by agar dilution method; conditions: K-12 DH10B; procedure, shortened: as §1
Escherichia coli [22] = assay: Antimicrobial activity against Escherichia coli DH10B harboring beta-lactamase KPC-2 T237F mutant by agar dilution method; conditions: K-12 DH10B; procedure, shortened: as §1
Escherichia coli [23] = assay: Antimicrobial activity against Escherichia coli DH10B harboring beta-lactamase KPC-2 T237G mutant by agar dilution method; conditions: K-12 DH10B; procedure, shortened: as §1
Escherichia coli [24] = assay: Antimicrobial activity against Escherichia coli DH10B harboring beta-lactamase KPC-2 T237A mutant by agar dilution method; conditions: K-12 DH10B; procedure, shortened: as §1
Escherichia coli [25] = assay: Antimicrobial activity against Escherichia coli DH10B harboring beta-lactamase KPC-2 T237M mutant by agar dilution method; conditions: K-12 DH10B; procedure, shortened: as §1
Escherichia coli [26] = assay: Antimicrobial activity against Escherichia coli DH10B harboring beta-lactamase KPC-2 T237S mutant by agar dilution method; conditions: K-12 DH10B; procedure, shortened: as §1
Escherichia coli [27] = assay: Antimicrobial activity against Escherichia coli DH10B harboring beta-lactamase KPC-2 T237Y mutant by agar dilution method; conditions: K-12 DH10B; procedure, shortened: as §1
Escherichia coli [28] = assay: Antimicrobial activity against Escherichia coli DH10B harboring beta-lactamase KPC-2 T237Y mutant by agar dilution method in presence of beta-lactamase inhibitor Tazobactam; conditions: K-12 DH10B; procedure, shortened: as §2
Escherichia coli [29] = assay: Antimicrobial activity against Escherichia coli DH10B harboring beta-lactamase KPC-2 T237E mutant by agar dilution method in presence of beta-lactamase inhibitor Sulbactam; conditions: K-12 DH10B
Procedure, shortened: (§3)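 LB agar dilution MICs by CLSI criteria, applied with a Steers replicator. […] Hosts were E. coli DH10B carrying pBC SK(+) with wild-type blaKPC-2 or a position 237 variant.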

Escherichia coli [30] = assay: Antimicrobial activity against Escherichia coli DH10B by agar dilution method in presence of beta-lactamase inhibitor clavulanic acid; conditions: K-12 DH10B
Procedure, shortened: (§4)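 LB agar dilution MICs per CLSI criteria, inoculated with a Steers replicator. […] Strains: E. coli DH10B alone, DH10B carrying empty pBC SK(+), or DH10B carrying pBC SK(+)-blaKPC-2 position 237 variants made by site-saturation mutagenesis and confirmed by sequencing. Plasmid selection used 20 mg/liter chloramphenicol.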

Escherichia coli [31] = assay: Antimicrobial activity against Escherichia coli DH10B harboring plasmid pBR322-catI carrying beta-lactamase KPC-2 by agar dilution method in presence of beta-lactamase inhibitor Sulbactam; conditions: K-12 DH10B
Escherichia coli [32] = assay: Antimicrobial activity against Escherichia coli DH10B harboring beta-lactamase KPC-2 T237S mutant by agar dilution method in presence of beta-lactamase inhibitor Sulbactam; conditions: K-12 DH10B; procedure, shortened: as §3
Escherichia coli [33] = assay: Antimicrobial activity against Escherichia coli DH10B harboring beta-lactamase KPC-2 T237E mutant by agar dilution method in presence of beta-lactamase inhibitor clavulanic acid; conditions: K-12 DH10B; procedure, shortened: as §3
Escherichia coli [34] = assay: Antimicrobial activity against Escherichia coli DH10B harboring beta-lactamase KPC-2 T237M mutant by agar dilution method in presence of beta-lactamase inhibitor Sulbactam; conditions: K-12 DH10B; procedure, shortened: as §3
Escherichia coli [35] = assay: Antimicrobial activity against Escherichia coli DH10B harboring beta-lactamase KPC-2 T237L mutant by agar dilution method in presence of beta-lactamase inhibitor Sulbactam; conditions: K-12 DH10B; procedure, shortened: as §3
Escherichia coli [36] = assay: Antimicrobial activity against Escherichia coli DH10B harboring beta-lactamase KPC-2 T237Q mutant by agar dilution method in presence of beta-lactamase inhibitor Sulbactam; conditions: K-12 DH10B; procedure, shortened: as §3
Escherichia coli [37] = assay: Antimicrobial activity against Escherichia coli DH10B harboring beta-lactamase KPC-2 T237C mutant by agar dilution method in presence of beta-lactamase inhibitor Sulbactam; conditions: K-12 DH10B; procedure, shortened: as §4
Escherichia coli [38] = assay: Antimicrobial activity against Escherichia coli DH10B harboring beta-lactamase KPC-2 T237A mutant by agar dilution method in presence of beta-lactamase inhibitor clavulanic acid; conditions: K-12 DH10B; procedure, shortened: as §3
Escherichia coli [39] = assay: Antimicrobial activity against Escherichia coli DH10B harboring beta-lactamase KPC-2 T237I mutant by agar dilution method in presence of beta-lactamase inhibitor Sulbactam; conditions: K-12 DH10B; procedure, shortened: as §3

With CCN1CCN(C(=O)N[C@@H](C(=O)N[C@@H]2C(=O)N3[C@@H]2SC(C)(C)[C@@H]3C(=O)O)c2ccccc2)C(=O)C1=O [PIPERACILLIN] the MIC (Escherichia coli [1]) was 64 µg/mL (≈ 124 µM), the MIC (Escherichia coli [2]) was 2 µg/mL (≈ 3.86 µM) and the MIC (Escherichia coli [3]) was 128 µg/mL (≈ 247 µM). The MIC (Escherichia coli [4]) was 2 µg/mL, the MIC (Escherichia coli [5]) was 4 µg/mL (≈ 7.73 µM) and the MIC (Escherichia coli [6]) was 8 µg/mL (≈ 15.5 µM). For the same compound, the MIC (Escherichia coli [7]) was 16 µg/mL (≈ 30.9 µM), the MIC (Escherichia coli [8]) was 8 µg/mL (≈ 15.5 µM) and the MIC (Escherichia coli [9]) was 0.5 µg/mL. The MIC (Escherichia coli [10]) was 8 µg/mL (≈ 15.5 µM), the MIC (Klebsiella pneumoniae) was 1020 µg/mL (≈ 1980 µM) and the MIC (Escherichia coli [11]) was 2 µg/mL (≈ 3.86 µM). The MIC (Escherichia coli [12]) was 1 µg/mL (≈ 1.93 µM), the MIC (Escherichia coli [13]) was 0.5 µg/mL and the MIC (Escherichia coli [14]) was 16 µg/mL (≈ 30.9 µM). It also gave an MIC (Escherichia coli [15]) of 4 µg/mL (≈ 7.73 µM), an MIC (Escherichia coli [16]) of 1 µg/mL (≈ 1.93 µM) and an MIC (Escherichia coli [17]) of 8 µg/mL (≈ 15.5 µM). The MIC (Escherichia coli [18]) was 1020 µg/mL (≈ 1980 µM), the MIC (Escherichia coli [19]) was 0.5 µg/mL and the MIC (Escherichia coli [20]) was 8 µg/mL (≈ 15.5 µM). It also gave an MIC (Escherichia coli [21]) of 4 µg/mL (≈ 7.73 µM), an MIC (Escherichia coli [22]) of 4 µg/mL (≈ 7.73 µM) and an MIC (Escherichia coli [23]) of 16 µg/mL (≈ 30.9 µM). It also gave an MIC (Escherichia coli [24]) of 64 µg/mL (≈ 124 µM), an MIC (Escherichia coli [25]) of 32 µg/mL (≈ 61.8 µM) and an MIC (Escherichia coli [26]) of 128 µg/mL (≈ 247 µM). It also gave an MIC (Escherichia coli [27]) of 4 µg/mL (≈ 7.73 µM) and an MIC (Escherichia coli [28]) of 0.5 µg/mL.
CC1(C)S[C@@H]2[C@H](NC(=O)[C@H](N)c3ccccc3)C(=O)N2[C@H]1C(=O)O [AMPICILLIN] gave an MIC (Escherichia coli [1]) of 256 µg/mL (≈ 733 µM), an MIC (Escherichia coli [2]) of 1 µg/mL (≈ 2.86 µM) and an MIC (Escherichia coli [3]) of 256 µg/mL (≈ 733 µM). The MIC (Escherichia coli [5]) was 4 µg/mL (≈ 11.4 µM), the MIC (Escherichia coli [6]) was 64 µg/mL (≈ 183 µM) and the MIC (Escherichia coli [7]) was 128 µg/mL (≈ 366 µM). The MIC (Escherichia coli [29]) was 8 µg/mL, the MIC (Escherichia coli [8]) was 32 µg/mL (≈ 91.6 µM) and the MIC (Escherichia coli [10]) was 64 µg/mL (≈ 183 µM). The MIC (Escherichia coli [30]) was 1 µg/mL, the MIC (Klebsiella pneumoniae) was 8190 µg/mL (≈ 23400 µM) and the MIC (Escherichia coli [11]) was 1 µg/mL (≈ 2.86 µM). It also gave an MIC (Escherichia coli [12]) of 1 µg/mL (≈ 2.86 µM), an MIC (Escherichia coli [31]) of 512 µg/mL and an MIC (Escherichia coli [32]) of 128 µg/mL. It also gave an MIC (Escherichia coli [14]) of 64 µg/mL (≈ 183 µM), an MIC (Escherichia coli [33]) of 8 µg/mL and an MIC (Escherichia coli [15]) of 16 µg/mL (≈ 45.8 µM). For the same compound, the MIC (Escherichia coli [16]) was 1 µg/mL (≈ 2.86 µM), the MIC (Escherichia coli [17]) was 32 µg/mL (≈ 91.6 µM) and the MIC (Escherichia coli [34]) was 16 µg/mL. For the same compound, the MIC (Escherichia coli [18]) was 4100 µg/mL (≈ 11700 µM), the MIC (Escherichia coli [35]) was 16 µg/mL and the MIC (Escherichia coli [20]) was 16 µg/mL (≈ 45.8 µM). It also gave an MIC (Escherichia coli [36]) of 64 µg/mL, an MIC (Escherichia coli [37]) of 1 µg/mL and an MIC (Escherichia coli [21]) of 4 µg/mL (≈ 11.4 µM). For the same compound, the MIC (Escherichia coli [38]) was 8 µg/mL, the MIC (Escherichia coli [22]) was 16 µg/mL (≈ 45.8 µM) and the MIC (Escherichia coli [23]) was 128 µg/mL (≈ 366 µM). The MIC (Escherichia coli [24]) was 256 µg/mL (≈ 733 µM), the MIC (Escherichia coli [25]) was 128 µg/mL (≈ 366 µM) and the MIC (Escherichia coli [39]) was 16 µg/mL. It also gave an MIC (Escherichia coli [26]) of 512 µg/mL (≈ 1470 µM) and an MIC (Escherichia coli [27]) of 16 µg/mL (≈ 45.8 µM).
